In series [1] the target is TGF-beta receptor type-1 (Homo sapiens) (UniProt P36897). As to the kind of experiment: Inhibition of TGFbetaR1-mediated smad phosphorylation in human HaCaT cells at 1 uM measured within 24 hrs by dual-luciferase reporter gene assay. A general note: A reporter such as luciferase makes a cellular process visible.
A short description of series [2]: Antiproliferative activity against human PC9 cells at 10 uM after 48 hrs by SRB assay. The following applies: PC-9, 48 h. It is filed as functional. The method in brief: (§1)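 SRB assay: 1 × 10^4 cells per well in 96-well plates exposed to compound 48 h; fixed with 10% TCA, stained 30 min at room temperature, washed with 1% acetic acid, dye dissolved in 10 mM Tris base, OD 510 nm. Percent inhibition = decrease in absorbance relative to DMSO control wells.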
For orientation: In SRB staining, fixed cells bind dye roughly in proportion to their protein.

Series [3] in a line: Antimigratory activity against human H1299 cells assessed as inhibition of cell migration after 12 to 24 hrs by transwell migration assay. It is filed as functional, cell-based. The following applies: NCI-H1299. The method, boiled down: (§2)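 Transwell chambers, 8 μm pore filters; 5 × 10^5 cells in DMEM in top chamber with compound, 10% FBS medium below, 37 °C, 5% CO2; after 12−24 h non-migrated cells swabbed off, migrated cells fixed, stained with 0.2% crystal violet in PBS and counted in five random 10× fields per membrane. Means ± SD.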

Series [4] has as its system A549. The experiment in a line: Antitumor activity against human A549 cells xenografted in nude mouse assessed as suppression of tumor volume at 20 mg/kg, ip qd for 60 days measured up to 60 days. In kind it is functional, organism-based. The arrangement: dose 20 mg/kg. The method, boiled down:
(§3)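 Nude mice (5 weeks old, acclimated 1 week) given 5 × 10^5 A549 cells in PBS subcutaneously; at ~10 mm tumor diameter, 15 mice size-matched into three groups (n = 5): DMSO vehicle, 5.0 mg/kg or 20 mg/kg ip in 50 μL DMSO daily for 60 days. Body weight and tumor dimensions measured daily; volume = 0.52 × AB².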
Background: In xenograft studies the graft and the host belong to different species.

For series [5], the system named is Mus musculus. The experiment in a line: Toxicity in nude mouse xenografted with human A549 cells assessed as body weight change at 20 mg/kg, ip qd for 60 days measured up to 60 days. In kind it is organism-based. The following applies: in vivo, 1440 h. Also on record: dose 20 mg/kg, route intraperitoneal. The method in brief: as §3
Series [6] has as its system A549. As to the kind of experiment: Antiproliferative activity against human A549 cells after 48 hrs by SRB assay. In kind it is functional, cell-based. The following applies: A549, 48 h. The method in brief: as §1
A short description of series [7]: Antiproliferative activity against human PC9 cells after 48 hrs by SRB assay. In kind it is functional, cell-based. Conditions: PC-9, 48 h. The method, boiled down: as §1
Series [8] is described as follows: Antiproliferative activity against human H1299 cells after 48 hrs by SRB assay. Conditions: NCI-H1299, 48 h. It is filed as functional, cell-based. The method in brief:
as §1

The nature of series [9]: Antimigratory activity against human H1299 cells assessed as decrease in cell migration after 12 hrs by wound healing assay. The following applies: NCI-H1299, 12 h.
The subject of series [10] is NCI-H1299. As to the kind of experiment: Antiproliferative activity against human H1299 cells assessed as cell viability at 1 uM after 12 hrs by SRB assay. It is filed as functional, cell-based.
The subject of series [11] is NCI-H1299. The experiment in a line: Antimigratory activity against human H1299 cells assessed as reduction in distance at 1 uM after 24 hrs by time-lapse video microscopy. In kind it is functional, cell-based. The method, boiled down: (§4)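 H1299 cells (5 × 10^4) in 30 mm dishes pretreated with or without compound for 24 h, then tracked by time-lapse microscopy, one frame per 10 min over 10 h; eight random cells per condition; migration distance and speed taken from track plots. Means ± SD, Student's t test.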

Series [12] concerns Mus musculus. As to the kind of experiment: Toxicity in nude mouse xenografted with human A549 cells assessed as body weight change at 5 mg/kg, ip qd for 60 days measured up to 60 days. It is filed as organism-based. Also on record: dose 5 mg/kg, route intraperitoneal. The following applies: in vivo, 1440 h. The method, boiled down: as §3
The subject of series [13] is NCI-H1299. The experiment in a line: Antimigratory activity against human H1299 cells assessed as reduction of cell velocity at 1 uM after 24 hrs by time-lapse video microscopy. It is filed as functional, cell-based. The method, boiled down: as §4
The subject of series [14] is A549. The experiment in a line: Antimigratory activity against human A549 cells assessed as inhibition of cell migration after 12 to 24 hrs by transwell migration assay. In kind it is functional, cell-based. The method, boiled down:
as §2

Series [15] deals with 4T1. As to the kind of experiment: Antitumor activity against mouse 4T1 cells expressing luciferase allograted in ip dosed Balb/c mouse assessed as suppression of tumor volume compound administered for 20 days measured after 20 days. In kind it is functional, organism-based. The method in brief: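 Female Balb/c mice (6 weeks old) given 5 × 10^4 4T1-luciferase cells into mammary fat pad; after 7 days (~5 mm tumors) 24 mice randomized into DMSO vehicle, 1.0 or 5.0 mg/kg/day ip groups; after 20 days tumor burden quantified as bioluminescence by in vivo imaging. Body weight measured daily. Mean ± SD.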

Series [16] deals with A549. As to the kind of experiment: Antimigratory activity against human A549 cells assessed as decrease in cell migration after 12 hrs by wound healing assay. The following applies: A549, 12 h.
Series [17] relates to A549. The experiment in a line: Antitumor activity against human A549 cells xenografted in nude mouse assessed as suppression of tumor volume at 5 mg/kg, ip qd for 60 days measured up to 60 days. It is filed as functional, organism-based. The arrangement: dose 5 mg/kg. The method, boiled down: as §3
The test system of series [18] is A549. As to the kind of experiment: Antiproliferative activity against human A549 cells assessed as cell viability at 1 uM after 12 hrs by SRB assay. It is filed as functional, cell-based.

The source made the active and inactive calls. The rule behind the calls is not given here.

As usually defined, the inhibition is how much of the control response was suppressed. Higher therefore signals a strong effect. By IC50 is commonly meant the concentration that gives 50% inhibition.

Sequence of TGF-beta receptor type-1 (Homo sapiens) (P36897 whole entry, looked up): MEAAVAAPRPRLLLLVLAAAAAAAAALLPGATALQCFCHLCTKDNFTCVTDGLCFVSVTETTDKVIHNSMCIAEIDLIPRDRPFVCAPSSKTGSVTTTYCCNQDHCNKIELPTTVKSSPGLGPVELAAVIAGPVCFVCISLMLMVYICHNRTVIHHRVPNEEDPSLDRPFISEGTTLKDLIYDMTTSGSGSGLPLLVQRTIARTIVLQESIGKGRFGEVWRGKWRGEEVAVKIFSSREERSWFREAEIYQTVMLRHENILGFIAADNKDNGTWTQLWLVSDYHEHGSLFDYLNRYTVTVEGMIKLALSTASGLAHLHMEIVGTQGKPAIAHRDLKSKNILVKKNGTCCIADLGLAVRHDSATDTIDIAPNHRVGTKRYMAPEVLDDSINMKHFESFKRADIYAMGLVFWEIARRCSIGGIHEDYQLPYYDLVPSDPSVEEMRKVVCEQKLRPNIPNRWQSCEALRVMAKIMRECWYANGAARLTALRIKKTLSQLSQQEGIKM

For `O=C(c1ccccn1)N1CCc2c([nH]c3ccccc23)C1`, the inhibition in [1] is 1.1%. Testing at 10 µM in series [2] gave an inhibition of 4%.
As to `O=C(c1cccs1)N1CCc2c([nH]c3ccccc23)C1`, the inhibition in series [1] was determined as 2.2%. The compound further returned an inhibition at 10 µM in [2] of 9%.
On to `O=C(Cc1ccc(O)cc1)N1CCc2c([nH]c3ccccc23)C1`, for which the inhibition in [1] is 64.2%. The compound further returned an inhibition at 10 µM in series [2] of 39%.
`CC(C)(C)OC(=O)NC(Cc1ccccc1)C(=O)N1CCc2c([nH]c3ccccc23)C1` (stereo unspecified) had an inhibition in series [1] of 44.3%. In addition, the inhibition at 10 µM in series [2] was determined as 0%.
In series [1], `CC1c2[nH]c3ccc(O)cc3c2CCN1C(=O)Cc1ccccc1` (stereo unspecified) returned an inhibition of 11.2%. In [2], this compound gave an inhibition at 10 µM of 8%.
For the compound `O=C(C(O)c1ccccc1)N1CCc2c([nH]c3ccccc23)C1` (stereo unspecified), the inhibition in [1] stood at 12.9%. In addition, at 10 µM the inhibition in series [2] was 28%.
Compound `NC(C(=O)N1CCc2c([nH]c3ccccc23)C1)c1ccccc1` (stereo unspecified) came in with an inhibition in [1] of 10.9%. Further, in series [2], the inhibition at 10 µM is 11%.
For the compound `Nc1ccc(CC(=O)N2CCc3c([nH]c4ccccc34)C2)cc1`, in series [1], the inhibition came out at 18.1%. 10 µM produced 8% inhibition in series [2].
The matching figures for `CCC1c2[nH]c3ccccc3c2CCN1C(=O)Cc1ccccc1` (stereo unspecified): 52.1% and 24%.
In series [1], `O=C(Cc1ccccc1O)N1CCc2c([nH]c3ccccc23)C1` gave an inhibition of 19.7%. This compound came in with an inhibition at 10 µM in [2] of 33%.
For `O=C(Cc1ccc(CBr)cc1)N1CCc2c([nH]c3ccccc23)C1`, in [1], the inhibition stood at 50.1%. In addition, in series [2], the inhibition at 10 µM came to 26%.
In series [1], `O=C(N1CCc2c([nH]c3ccccc23)C1)C(O)(c1ccccc1)c1ccccc1` came in with an inhibition of 12.3%. Besides, the inhibition at 10 µM in [2] was 0%.
Regarding `NC(=O)c1ccc(-c2nc(-c3ccccn3)c(-c3ccc4c(c3)OCO4)[nH]2)cc1` [SB-431542], the IC50 in series [3] is 0.5 µM.
In [1], `O=C(c1ccccc1)N1CCc2c([nH]c3ccccc23)C1` showed an inhibition of 9.5%. Moreover, 10 µM produced 7% inhibition in [2].
The matching figures for `O=C(Cc1cccc(O)c1)N1CCc2c([nH]c3ccccc23)C1`: 29.1% and 11%.
For the compound `O=C(CCc1ccccc1)N1CCc2c([nH]c3ccccc23)C1`, the inhibition in [1] was 31.1%. The same compound gave an inhibition at 10 µM in [2] of 48%.
Regarding `O=C(O)CC1c2[nH]c3ccccc3c2CCN1C(=O)Cc1ccccc1` (stereo unspecified), the inhibition in series [1] worked out at 4.1%. In series [2], the inhibition at 10 µM was determined as 9%.
Regarding `COc1cc2ncnc(Nc3ccc(F)c(Cl)c3)c2cc1OCCCN1CCOCC1` [GEFITINIB], the outcome in series [4] was Active. Also, the Activity result in series [5] was “Toxic”.
Consider `CCN(CC)c1ccc(CC(=O)N2CCc3c([nH]c4ccccc34)C2)cc1`, for which the inhibition in [1] came to 49%. Further, 10 µM produced 18% inhibition in [2].
Regarding `O=C(Cc1ccccc1)N1CCc2c([nH]c3ccc(F)cc23)C1`, the IC50 stood at 4.85 µM in series [6], 7.09 µM in series [7] and 6.19 µM in series [8]. This compound displayed an inhibition at 10 µM in series [2] of 78%.
Compound `CC(C)(C)OC(=O)NC(C(=O)N1CCc2c([nH]c3ccccc23)C1)c1ccccc1` (stereo unspecified) returned an inhibition in [1] of 58.8%. In series [2], this compound showed an inhibition at 10 µM of 31%.
For the compound `O=C(Cc1ccccc1)N1CCc2c([nH]c3ccccc23)C1`, the IC50 was 0.1 µM in [9]; 7.9 µM in [6]; less than 0.5 µM in series [14]; 5.87 µM in series [7]; 0.1 µM in series [16]; less than 0.5 µM in series [3]. The compound also yielded an IC50 in series [8] of 8.07 µM. In addition, the inhibition in [1] was found to be 72.4%. In addition, the result in [10], in [11], in series [13], in series [17] and in [18] was Active. In addition, the Activity entry is “Toxic” in series [12] and “Dose-dependent effect” in [15]. In series [2], this compound displayed an inhibition at 10 µM of 59%.
In series [1], `COC(=O)CC1c2[nH]c3ccccc3c2CCN1C(=O)Cc1ccccc1` (stereo unspecified) gave an inhibition of 18.2%.
`O=C(Cc1ccccc1)N1CCc2c([nH]c3ccc(Br)cc23)C1` yielded an inhibition at 10 µM in [2] of 47%.
Turning to `O=Cc1ccc(CC(=O)N2CCc3c([nH]c4ccccc34)C2)cc1`, the inhibition in series [1] stood at 11.8%. This compound also registered an inhibition at 10 µM in [2] of 21%.
The matching figures for `O=C(Cc1ccccc1)N1CCc2c([nH]c3ccccc23)C1c1ccccc1` (stereo unspecified): 10.3% and 10%.
For the compound `O=C(Cc1ccc(O)c(O)c1)N1CCc2c([nH]c3ccccc23)C1`, in [1], the inhibition stood at 21%. The same compound displayed an inhibition at 10 µM in [2] of 26%.
For `O=C(Cc1ccc(Cl)cc1)N1CCc2c([nH]c3ccccc23)C1`, the inhibition in series [1] worked out at 7.9%. For the same compound, 10 µM produced 33% inhibition in series [2].
In the case of `O=C(Cc1ccc(F)cc1)N1CCc2c([nH]c3ccccc23)C1`, the inhibition in [1] was found to be 11.8%. The same compound yielded an inhibition at 10 µM in [2] of 21%.

The record behind these values is ChEMBL document CHEMBL3112548, “Synthesis and biological evaluation of novel tetrahydro-β-carboline derivatives as antitumor growth and metastasis agents through inhibiting the transforming growth factor-β signaling pathway” (J Med Chem, 2014).
